Experimental data of several laboratories.
KIT V559D/V654A: Mast/stem cell growth factor receptor Kit (KIT, Homo sapiens, UniProt P10721, V559D/V654A)
KIT: Mast/stem cell growth factor receptor Kit (KIT, Homo sapiens, UniProt P10721)
KIT L576P: Mast/stem cell growth factor receptor Kit (KIT, Homo sapiens, UniProt P10721, L576P)
KIT A829P: Mast/stem cell growth factor receptor Kit (KIT, Homo sapiens, UniProt P10721, A829P)
KIT autoinhibited: Mast/stem cell growth factor receptor Kit, autoinhibited (KIT, Homo sapiens, UniProt P10721)
KIT D816H: Mast/stem cell growth factor receptor Kit (KIT, Homo sapiens, UniProt P10721, D816H)
KIT D816V: Mast/stem cell growth factor receptor Kit (KIT, Homo sapiens, UniProt P10721, D816V)
KIT T670I/V559D: Mast/stem cell growth factor receptor Kit (KIT, Homo sapiens, UniProt P10721, T670I/V559D)
KIT V559D: Mast/stem cell growth factor receptor Kit (KIT, Homo sapiens, UniProt P10721, V559D)

SMILES	target	test	setting	remaining binding [%]
CN1CCN(c2ccc(Nc3nccc(-c4ccccc4)n3)cc2C(F)(F)F)CC1	KIT V559D/V654A	binding	10 µM	4
c1cncc(-c2cccc(Nc3nccc(NC4CCCCC4)n3)c2)c1	KIT	binding, competition with immobilised ligand	10 µM	3.8
C=CC(=O)N1CCC(C(=O)NCC(=O)N2CCN(c3nc(-c4cnc(N)nc4C(F)F)nc(N4CCOCC4)n3)CC2)CC1	KIT L576P	binding, competition with immobilised ligand	1 µM	53
O=C(NCCCN1CCOCC1)c1ccc(Nc2ncc(Cl)c(-c3ccc(Cl)s3)n2)cc1	KIT A829P	binding, competition with immobilised ligand	1 µM	16
CCN1CCN(Cc2ccc(C(=O)Nc3ccc(C)c(Oc4ccc5c(c4)CC(=O)N5)c3)cc2C(F)(F)F)CC1	KIT autoinhibited	binding, competition with immobilised ligand	1 µM	100
CN(CCCC(F)(F)F)c1nccc(-c2cnn3ncccc23)n1	KIT V559D/V654A	binding	1 µM	100
CNC(=O)[C@@H]1CC[C@@H](n2c(-c3ccc4cnccc4c3)nc3ccc(C(=O)NCc4cccc(C(N)=O)c4)cc32)C1	KIT V559D/V654A	binding, competition with immobilised ligand	1 µM	96
CN(C)C(=O)Cn1cc(-c2nc(C3(c4ccc(-c5cnc(N)nc5)cc4)CC3)no2)cn1	KIT A829P	cell-free assay, competition with immobilised ligand	1 µM	93
CN1CCN(c2ccc(Nc3nccc(-c4cccc([N+](=O)[O-])c4)n3)cc2C(F)(F)F)CC1	KIT D816H	binding	10 µM	2.8
COc1ncc2cc3ccccc3nc2c1C#N	KIT D816V	cell-free assay, competition with immobilised ligand	5 µM	95
COc1cnc(Nc2cccc(S(N)(=O)=O)c2)nc1N1CCN(c2ccccc2)C(=O)C1	KIT A829P	binding, competition with immobilised ligand	1 µM	68
O=C(c1ccc(Nc2ncc(Cl)c(-c3cc4ccccc4s3)n2)cc1)N1CCC(N2CCCC2)CC1	KIT autoinhibited	binding, competition with immobilised ligand	1 µM	74
O=C(Nc1cccnn1)N1CCC(=Cc2cccc(Oc3ccc(C(F)(F)F)cn3)c2)CC1	KIT A829P	cell-free assay, competition with immobilised ligand	1 µM	96
CN(c1nccc(-c2cnn3ncccc23)n1)C1CC1	KIT	binding	1 µM	89
Cc1cc(NC(=O)c2cccc(S(F)(F)(F)(F)F)c2)cc(-n2ccn3nc(-c4cccnc4)cc23)c1	KIT autoinhibited	cell-free assay, competition with immobilised ligand	1 µM	70.3
N[C@H]1CCN(c2nccc(-c3cnn4ncccc34)n2)C1	KIT autoinhibited	binding	1 µM	0
CC(C)(C)c1ccc(-c2nc(CBr)nn2-c2cccc(O)c2)cc1	KIT T670I/V559D	cell-free assay, competition with immobilised ligand	10 µM	95
COc1cnc(Nc2cccc(S(N)(=O)=O)c2)nc1N1CCN(c2ccccc2)CC1	KIT D816H	binding, competition with immobilised ligand	1 µM	66

SMILES	target	test	setting	remaining binding [%]
O=C(c1ccc(Nc2nccc(-c3cc4ccccc4s3)n2)cc1)N1CCC(N2CCCC2)CC1	KIT autoinhibited	binding, competition with immobilised ligand	1 µM	66
CN1CCN(c2cnc3c(C4CCN(C(=O)c5ccc(OC(F)(F)F)cc5N)CC4)ncnc3c2)CC1	KIT autoinhibited	cell-free assay, competition with immobilised ligand	1 µM	85
Cc1cnn2ncc(-c3ccnc(N(C)C)n3)c2c1	KIT L576P	binding	1 µM	100
Nc1ncc2c(n1)-c1c([nH]c3ccc(C#CC4CC4)cc13)CCCC2	KIT T670I/V559D	binding, competition with immobilised ligand	1 µM	94
C[C@@H](c1cccc(C#N)c1)n1cc(Cl)cc(C(N)=O)c1=N	KIT D816H	cell-free assay, competition with immobilised ligand	1 µM	100
O=C(NCC1CCOCC1)c1n[nH]cc1NC(=O)c1c(F)cccc1F	KIT	binding, competition with immobilised ligand	1 µM	100
c1cnn2ncc(-c3ccnc(N4CCC45COC5)n3)c2c1	KIT autoinhibited	binding	1 µM	56
O=C(NCCCN1CCOCC1)c1ccc(Nc2nccc(-c3cc4ccccc4s3)n2)cc1	KIT V559D	binding, competition with immobilised ligand	1 µM	26
CC1CCCN1c1nccc(-c2cnn3ncccc23)n1 (stereo not drawn)	KIT V559D	binding	1 µM	100
O=C(O)[C@H]1[C@H](Cn2nnc3ccccc3c2=O)CC[C@@H]1C(=O)c1ccc(OCCC2CCOCC2)cc1	KIT D816H	cell-free assay, competition with immobilised ligand	1 µM	80
O=C(Nc1c[nH]nc1C(=O)NC1CCNCC1)c1cc(F)cc(F)c1	KIT autoinhibited	binding, competition with immobilised ligand	1 µM	82
Cc1cnc(Nc2ccc(C(=O)N3CCC(N4CCCC4)CC3)cc2)nc1-c1cc2ccccc2s1	KIT autoinhibited	binding, competition with immobilised ligand	1 µM	22
Cn1cc(Cl)c2c(Oc3c(F)cc(Nc4cc(Cl)nc(N)n4)cc3F)ccnc21	KIT A829P	cell-free assay, competition with immobilised ligand	0.1 µM	63
CN(C)c1nccc(-c2cnc3ncccn23)n1	KIT V559D/V654A	binding	1 µM	100
C[C@@H](c1ccc(-n2cnc3c(N)ncnc32)cc1)N1CCc2nn(C)c(Cc3ccccc3)c2C1=O	KIT D816V	binding, competition with immobilised ligand	0.1 µM	99
O=C(N[C@H]1CCCCC/C=C\C2C[C@@]2(C(=O)O)NC(=O)[C@@H]2C[C@@H](Oc3ccncc3)CN2C1=O)OC1CCCC1 (stereo partly drawn)	KIT V559D/V654A	binding, competition with immobilised ligand	1 µM	63
C[C@@H]1CCN(c2nccc(-c3cnn4ncccc34)n2)C1	KIT V559D/V654A	binding	1 µM	79
O=C(c1ccc(Nc2ncc(Cl)c(-c3ccc(Cl)s3)n2)cc1)N1CCC(N2CCCC2)CC1	KIT autoinhibited	binding, competition with immobilised ligand	1 µM	7.2
